Source: ChEMBL document CHEMBL4007417, “Target Elucidation by Cocrystal Structures of NADH-Ubiquinone Oxidoreductase of Plasmodium falciparum (PfNDH2) with Small Molecule To Eliminate Drug-Resistant Malaria” (J Med Chem, 2017)
Calls of active or inactive are those of the source. No cut-off for these calls is given here.

How the values were obtained:
[1] = system: Plasmodium yoelii; test: Antimalarial activity against Plasmodium yoelii YM infected in BALB/c mouse assessed reduction in parasitemia at 10 mg/kg/day, sc for 4 days by Giemsa-staining based microscopic analysis; assay type: functional, organism-based
Method in brief: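 P. yoelii-infected mice, n=3 per group. Subcutaneous injection once daily for 4 days starting at 96 h post infection. Parasitemia followed on blood-smear microscopy, with inhibition measured at 24 h post treatment. Cure time taken as the minimum period to cure all mice; survival recorded at 40 days. DMSO controls included.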

[2] = system: Plasmodium falciparum; test: Antimalarial activity against chloroquine/quinine-resistant asexual blood stage Plasmodium falciparum S35 after 72 hrs by SYBR green-based fluorometric analysis; assay type: functional; settings: S35, 72 h
Method in brief: (§1)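 Mid-ring-stage cultures (~6-10 h post-invasion) at 1% parasitemia and 2% hematocrit, in triplicate. Twofold serial dilutions from a top concentration of 100 nM. Incubated 72 h at 37 °C under 5% CO2/5% O2/90% N2. Lysis buffer containing 5×SYBR Green I added, 20 min in the dark, fluorescence read at ex 485/em 538 nm. EC50 derived.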

[3] = Inhibition of Plasmodium falciparum NDH2 Y475R mutant expressed in Escherichia coli DH5alpha competent cells using NADH and ubiquinone-1 as substrate by spectrophotometric analysis
Method in brief: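 Recombinant PfNDH2 point or double mutants assayed spectrophotometrically at 25 °C. Buffer: 50 mM MOPS pH 7.0, 150 mM NaCl, 1 mM EDTA, 0.01% Triton X-100. Substrates 50 µM NADH and 30 µM ubiquinone-1, with 0.5 nM enzyme and selected inhibitor concentrations.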

[4] = Binding affinity to Plasmodium falciparum NDH2 expressed in Escherichia coli BL21 assessed as NADH Kd by SPR assay (reference value: 5.22 uM)
[5] = system: Plasmodium falciparum; test: Non-competitive inhibition of Plasmodium falciparum NDH2 expressed in Escherichia coli BL21 up to 50 nM by spectrophotometric analysis
[6] = system: Plasmodium falciparum; test: Antimalarial activity against sulfadoxine-pyrimethamine/mefloquine resistant asexual blood stage Plasmodium falciparum CP286 after 72 hrs by SYBR green-based fluorometric analysis; assay type: functional; settings: CP286, 72 h; method in brief: as §1
[7] = system: Plasmodium falciparum; test: Antimalarial activity against multi drug-resistant asexual blood stage Plasmodium falciparum D10 after 72 hrs by SYBR green-based fluorometric analysis; assay type: functional; settings: D10, 72 h; method in brief: as §1
[8] = system: Plasmodium falciparum; test: Antimalarial activity against quinine-resistant asexual blood stage Plasmodium falciparum C2A after 72 hrs by SYBR green-based fluorometric analysis; assay type: functional; method in brief: as §1
[9] = system: Plasmodium falciparum; test: Antimalarial activity against […] asexual blood stage Plasmodium falciparum 3D7 after 72 hrs by SYBR green-based fluorometric analysis; assay type: functional; settings: 3D7, 72 h; method in brief: as §1
[10] = system: Plasmodium falciparum; test: Antimalarial activity against […] asexual blood stage Plasmodium falciparum 3D7 assessed as reduction in parasite recrudescence at 10 times EC50 for 72 hrs measured after 28 days post invasion by Giemsa staining-based light microscopic analysis; assay type: functional
Method in brief: (§2)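 Parasite cultures exposed for 72 h to 10× EC50 of inhibitor. Drug then removed and cultures maintained for 28 days post treatment. Recrudescence monitored by microscopy.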

[11] = system: Plasmodium falciparum; test: Antimalarial activity against dihydroartemisinin-resistant asexual blood stage Plasmodium falciparum 803 assessed as reduction in parasite recrudescence at 10 times EC50 for 72 hrs measured after 28 days post invasion by Giemsa staining-based light microscopic analysis; assay type: functional; method in brief: as §2
[12] = system: Plasmodium falciparum; test: Antimalarial activity against mid/late trophozoite stage of Plasmodium falciparum 3D7 assessed as reduction in parasitemia at 10 times EC50 administered at synchronized early ring stages and then removed from culture at 2 hrs intervals after 34 hrs paraiste invasion stage and measured till 40 hrs post invasion by SYBR green-based fluorometric analysis; assay type: functional; parameters: scale not given: the % may be the effect or the level left
Method in brief: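 Synchronized early-ring P. falciparum 3D7 treated with about 10×EC50 compound. Compound removed at 2 h intervals starting at t=34 h (trophozoite), then parasites returned to compound-free medium. Maturation through a single ~48 h asexual cycle followed.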

[13] = system: HeLa; test: Cytotoxicity against human HeLa cells assessed as reduction in cell viability up to 2 uM after 48 hrs by MTT assay; assay type: cell-based
Method in brief: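 HeLa cell viability measured by MTT assay with compound at concentrations up to 2 µM.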

[14] = system: Plasmodium yoelii; test: Antimalarial activity against Plasmodium yoelii YM infected in BALB/c mouse assessed as parasite growth inhibition at 5 mg/kg, sc administered QD for 4 days starting at 2 hrs post infection by Giemsa-staining based microscopic analysis; assay type: functional; settings: read-out: GI
Method in brief: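 P. yoelii-infected mice, n=3 per group. Subcutaneous injection once daily for 4 days starting at 2 h post infection. Growth inhibition determined at 24 h post treatment by blood-smear microscopy. Cure time taken as the minimum period to cure all mice in the group.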

[15] = system: Plasmodium yoelii; test: Antimalarial activity against Plasmodium yoelii YM infected in BALB/c mouse assessed as parasite growth inhibition at 10 mg/kg, sc administered BID for 4 days starting at 96 hrs post infection, 8 hrs apart by Giemsa-staining based microscopic analysis; assay type: functional; settings: read-out: GI
Method in brief: (§3)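 P. yoelii-infected mice, n=3 per group. Subcutaneous injection twice daily, 8 h apart, for 4 days starting at 96 h post infection. Growth inhibition read from blood smears at 24 h post treatment. Cure time taken as the minimum period to cure all mice in the group. DMSO controls included.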

[16] = system: Plasmodium yoelii; test: Antimalarial activity against Plasmodium yoelii YM infected in BALB/c mouse assessed as time duration for parasite cure at 10 mg/kg, sc administered BID for 4 days starting at 96 hrs post infection, 8 hrs apart by Giemsa-staining based microscopic analysis; assay type: functional; method in brief: as §3
[17] = system: Plasmodium yoelii; test: Antimalarial activity against Plasmodium yoelii YM infected in BALB/c mouse assessed as mouse survival at 10 mg/kg, sc administered BID for 4 days starting at 96 hrs post infection, 8 hrs apart by Giemsa-staining based microscopic analysis; assay type: functional
Method in brief: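 Mice inoculated with 1×106 P. yoelii parasites. Subcutaneous dosing for 4 days starting 96 h post infection, given once daily or twice daily 8 h apart. Parasitemia followed on Giemsa-stained blood smears. Survival recorded at 40 days post infection; groups of n=3. DMSO-only mice served as untreated controls.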

[18] = system: Plasmodium yoelii; test: Antimalarial activity against Plasmodium yoelii YM infected in BALB/c mouse assessed as parasite growth inhibition at 90 mg/kg, sc administered BID for 4 days starting at 96 hrs post infection, 8 hrs apart by Giemsa-staining based microscopic analysis; assay type: functional; settings: read-out: GI; method in brief: as §3
[19] = system: Plasmodium yoelii; test: Antimalarial activity against Plasmodium yoelii YM infected in BALB/c mouse assessed as time duration for parasite cure at 90 mg/kg, sc administered BID for 4 days starting at 96 hrs post infection, 8 hrs apart by Giemsa-staining based microscopic analysis; assay type: functional; method in brief: as §3
[20] = system: Plasmodium yoelii; test: Antimalarial activity against Plasmodium yoelii YM infected in BALB/c mouse assessed as parasite cure level at 10 to 90 mg/kg, ip administered on days 1 post infection by Giemsa-stained microscopic analysis; assay type: functional, organism-based
Method in brief: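 Mice (groups of three) inoculated with 1×10^6 P. yoelii parasites. Single intraperitoneal dose of 10, 30 or 90 mg/kg given 24 h after inoculation. DMSO-only untreated group included. Outcome followed by blood-smear microscopy for cure, with survival scored at 40 days post infection.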

[21] = system: Plasmodium falciparum; test: Synergistic antimalarial activity against Plasmodium falciparum in presence of quinine; assay type: functional
Method in brief: (§4)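 In vitro drug interaction analyses with other antimalarials against P. falciparum. Experiments repeated three times; error bars s.e.m.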

[22] = system: Plasmodium falciparum; test: Synergistic antimalarial activity against Plasmodium falciparum in presence of dihydroartemisinin; assay type: functional; method in brief: as §4
[23] = system: Plasmodium falciparum; test: Binding affinity to Plasmodium falciparum NDH2 expressed in Escherichia coli BL21 assessed as reduction in NADH Kd by SPR assay

Structure (SMILES): Cc1c(-c2ccc(Cc3ccc(OC(F)(F)F)cc3)cc2)[nH]c2cccc(F)c2c1=O
- Activity [1]: Active
- EC50 [2]: 5.48 nM
- IC50 [3]: 31.7 nM
- Kd [4]: 37200 nM
- inhibition [5]: Active
- EC50 [6]: 9.58 nM
- EC50 [7]: 9.18 nM
- EC50 [8]: 7.18 nM
- EC50 [9]: 11.3 nM
- Activity [10]: Active
- Activity [11]: Active
- Activity [12]: >=50%
- Activity [13]: Non-Toxic
- inhibition in vivo at 5 mg/kg [14]: 100%
- inhibition in vivo at 10 mg/kg [15]: 100%
- Time [16]: 16 days
- survival at 10 mg/kg [17]: 100%
- inhibition in vivo at 90 mg/kg [18]: 100%
- Time [19]: 4 days
- Activity [20]: Active
- fractional inhibitory concentration index (FICI) [21]: 2.33
- fractional inhibitory concentration index (FICI) [22]: 0.56
- fold change (FC) [23]: 7
